Assay outcomes (PubChem)
Sampled rows, rich in hits. Any-hit rate of the full collection: about 3.7%.
Mdm2 ligase inh – MDM2-luciferase reporter signal enhancers, primary screen, MDM2 E3 ligase inhibitor project, cell-based, luminescence, 1536-well; signal enhancement, % at 5 µM; cell-based MDM2 ubiquitination luciferase reporter, 2 h; 0 = plate control, 100 = twice control, blank-subtracted; actives 0.11% (n = 210,000); AID 1230, 2008;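 active = signal enhancement of 30% or more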;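 note: luminescence tracks abundance of the self-degrading MDM2-luciferase fusion protein; higher signal means inhibition of MDM2 E3 ligase activity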
Target sequence (Q00987 whole entry, looked up, the tested form may be a part): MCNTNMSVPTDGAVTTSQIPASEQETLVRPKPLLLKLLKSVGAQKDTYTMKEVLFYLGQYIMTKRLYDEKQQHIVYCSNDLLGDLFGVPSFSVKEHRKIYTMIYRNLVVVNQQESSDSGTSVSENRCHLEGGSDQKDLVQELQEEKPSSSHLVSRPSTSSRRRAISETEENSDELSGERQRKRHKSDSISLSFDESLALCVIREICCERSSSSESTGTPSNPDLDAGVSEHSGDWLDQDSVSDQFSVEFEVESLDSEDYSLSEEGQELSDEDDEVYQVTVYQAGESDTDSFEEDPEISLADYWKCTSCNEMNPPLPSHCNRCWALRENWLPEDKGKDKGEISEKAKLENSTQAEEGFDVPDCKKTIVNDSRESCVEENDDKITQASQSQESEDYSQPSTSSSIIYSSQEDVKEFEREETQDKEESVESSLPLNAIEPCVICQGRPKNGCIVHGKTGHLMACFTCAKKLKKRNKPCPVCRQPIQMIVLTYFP
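system = mammalian cells stably expressing self-ubiquitinating, self-degrading MDM2 E3–luciferase fusion | quantity = 2000 cells per well seeded | incubation = 4 h cell settling then 2 h compound exposure, 37 °C | signal = SteadyLite luminescence, 15 min reagent step | benchmarks = plate control and blank wells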
Cl transport mod – KCC2 cotransporter modulators, thallium flux, primary screen, cell-based, HEK293 KCC2, FluoZin-2 fluorescence, MLSMR | Solute carrier family 12 member 5 (Homo sapiens), Q9H2X9 | KCC2 cells, thallium flux FluoZin-2 fluorescence | B-score of Tl+ flux slope (higher = more flux/activation; lower = inhibition) at 10 µM | actives 2.2% (n = 190,000);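 active = thallium flux slope and its plate-corrected score both differing from the plate sample mean at a set confidence after two filtering rounds, in either direction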;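 note: slope of fluorescence scaled to starting intensity during 10 to 20 s after thallium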
Arbovirus inh – antivirals against arbovirus infection, primary screen, cell-based, full library, 10K replicate subset; arbovirus infection cell-based antiviral screen; inhibition, % at 10 µM; actives 0.37% (n = 200,000); in the data active = inhibition above about 30%
PKD1 kinase inh – inhibitors of human PKD1 kinase, biochemical, fluorescence polarization | actives 0.056% (n = 200,000) | PKD1 kinase fluorescence polarization assay | inhibition, % (no concentration beside the values) | AID 797, 2007; in the data active = inhibition above about 50%
ROMK primary – ROMK potassium channel modulators, primary screen, cell-based, thallium flux, MLSMR library; Tet-inducible ROMK, thallium flux fluorescence; actives lie on both sides; B-score at 10 µM; actives 2% (n = 130,000); AID 1918, 2009;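 active = signal ratio slope over the read window, or its plate-corrected B-score, at least 3 SD from the plate mean, either direction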;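 note: B-score of the F/F0 ratio slope over 7 to 12 s after thallium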
m-calpain inh – inhibitors of pig calpain II, primary screen, biochemical, fluorogenic peptide substrate, 1536-well. purified calpain II, 30 min. actives 0.37% (n = 220,000). inhibition, % at 16 µM;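 active = inhibition above about 50%, limit read from the data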
* hit, by the source's call; nt = not tested or not shown.

SMILES	Mdm2 ligase inh	Cl transport mod	Arbovirus inh	PKD1 kinase inh	ROMK primary	m-calpain inh
CCN(C(=O)CSc1nc2ccccc2c(=O)n1-c1cccc(C)c1)C1CCS(=O)(=O)C1 (stereo unspecified)	62.6*	-1.28	2.0	-5.0	-0.278	-1.3
CC(C)(C)NC(=O)c1ccc2c(c1)N(CC(=O)N1CCN(c3ccc(F)cc3)CC1)C(=O)C(C)(C)O2	6.2	0.481	-4.8	-4.8	-0.277	-30.3
CCCCNC(=O)C(C#N)c1nc2ccccc2nc1N1CCN(Cc2ccc3c(c2)OCO3)CC1 (stereo unspecified)	nt	nt	nt	nt	-0.0205	nt
CCSCCOC(=O)C1=C(C)N(C)C(=O)NC1c1cc(OC)ccc1OC (stereo unspecified)	-21.6	4.25*	1.3	-9.3	0.729	-12.2
CC1CCCCN1C(=O)CCn1c(=S)oc2ccccc21 (stereo unspecified)	-8.2	-0.079	nt	nt	nt	1.1
CCCCCCCC(=O)NNC(=O)c1c(O)c2ccccc2[nH]c1=O	nt	0.59	nt	nt	nt	-53.1
CCOC(=O)C1CCCN(c2c(NCCCN(C)c3ccccc3)c(=O)c2=O)C1 (stereo unspecified)	-18.4	nt	5.0	1.0	nt	100.3*
CCc1nnc(NC(=O)CSc2nc(-c3ccccc3)cc(-c3ccc(OC)cc3)c2C#N)s1	-10.4	-0.303	-18.2	0.7	nt	32.9
CC1CCCN(C(=O)c2sc3cc([N+](=O)[O-])ccc3c2Cl)C1 (stereo unspecified)	-15.8	-0.657	-6.0	1.9	nt	68.1*
Cc1nnc(Oc2ccccc2F)c2ccccc12	-9.0	0.251	3.0	-6.8	nt	61.4*
O=C(COc1ccccc1)Nc1ncccn1	34.5*	0.0765	6.2	-6.9	0.756	-16.9
O=C1C=C(O)c2cccc(O)c2C1=O	-21.5	0.00221	nt	nt	nt	-4.9
O=c1[nH]c(CSc2nc3ccccc3s2)nc2ccccc12	nt	1.33	nt	nt	nt	-7.5
CCOc1ccc(C2C=C(c3ccc(F)cc3)Nc3ncnn32)cc1 (stereo unspecified)	1.7	-0.886	13.8	-7.9	-0.488	-485.7
N#CC(c1ccncc1)(c1ncc(C(F)(F)F)cc1Cl)N1CCOCC1 (stereo unspecified)	12.2	0.0632	-4.2	-4.3	nt	69.3*
CCOC(=O)c1c(NS(=O)(=O)c2ccc(Br)cc2)sc2c1CCC2	nt	118*	-4.0	-2.4	3.15*	-77.6
C/C(N)=C(/C#N)C(=O)COC(=O)CC12CC3CC(CC(C3)C1)C2	-11.1	nt	7.0	1.3	0.719	65.4*
CCNC(=S)Nc1nc2c(cc1C(=O)OCC)CCCC2	-8.4	40.6*	-3.3	9.0	nt	24.3
CN(C)c1ncc(C2=C(Cl)C(=O)C(N3CCCC3)=C(Cl)C2=O)s1	nt	-1.96	-4.3	2.5	nt	-131.5
COc1ccc(C(=O)NN2C(=O)C3CCC(C)(C2=O)C3(C)C)cc1 (stereo unspecified)	-10.0	-0.793	5.4	-7.4	nt	-16.2
Cc1oc(-c2cc3c(cc2Cl)OCO3)nc1CN1CCCC1c1ccc(F)cc1 (stereo unspecified)	-4.8	-0.0417	0.3	-4.1	0.161	-21.8
CC(=O)/C(=N/Nc1cccc(Cl)c1)Sc1nnc(C(O)c2ccccc2)n1-c1ccccc1 (stereo unspecified)	-12.2	-0.147	47.2*	15.0	nt	-2.6
Cc1c(NC(=O)/C(C#N)=C\c2cccs2)c(=O)n(-c2ccccc2)n1C	-16.8	0.108	-5.0	-5.5	nt	-3.2
COC(=O)c1cn(C)c2ccc(S(=O)(=O)N3CCOCC3)cc2c1=O	-8.6	-0.558	12.6	-1.0	0.169	-2.1
Cc1ccc(NC(=S)NCCC(c2ccccc2)c2ccccc2)c(C)c1	-3.8	0.467	-19.0	-0.6	nt	5.9
SMILES	Mdm2 ligase inh	Cl transport mod	Arbovirus inh	PKD1 kinase inh	ROMK primary	m-calpain inh
COc1ccccc1C(=O)Nc1ccc(-c2nnn(CC(=O)NCc3ccco3)n2)cc1	nt	1.18	nt	nt	nt	-54.9
O=C(Sc1cccc2cccnc12)c1ccc(F)cc1	-15.4	64*	-25.6	11.1	8.73*	-5.3
CCC1=NN2C(=N)/C(=C\c3ccc(SCc4ccco4)o3)C(=O)N=C2S1	-0.6	nt	62.2*	-8.2	nt	-36.0
CCCN1CNc2c(c(=O)[nH]c(=S)n2CCc2ccccc2)C1	25.8	-0.115	5.0	-2.1	nt	-20.0
O=C1CN(C(=O)/C=C/c2ccc(Cl)cc2)c2ccccc2N1	-0.8	0.0493	31.0*	-0.2	0.228	-4.2
Clc1cccc(-c2cc3nc4c(c(NCc5ccco5)n3n2)CCCC4)c1	-24.1	0.447	33.7*	7.2	-0.475	-21.1
Cc1ccc(S(=O)(=O)NC(=O)NC(C)Cc2ccccc2)cc1 (stereo unspecified)	-10.9	0.275	-0.7	-11.5	0.00214	26.1
Fc1cnc(N2CCOCC2)nc1N1CCOCC1	nt	0.172	3.2	8.2	0.0878	-0.4
CCN(CC)CCNC(=O)CNC(=S)N(CCCN1CCOCC1)Cc1cccs1	-2.6	-0.105	1.9	-2.7	0.575	24.4
CCc1sc(/C=C(/C#N)C(N)=S)cc1[N+](=O)[O-]	-5.0	-1.43	-4.9	0.1	-4.4*	-6.4
CCOc1ccc(C(=O)Nc2cc(NC(=O)c3ccc(OCC)c(Cl)c3)cc(C(=O)O)c2)cc1Cl	-4.2	-0.274	87.9*	1.4	2.13	-68.3
C=C(C)CNC(=S)N/N=C1\CCCCc2ccccc21	-9.8	11*	24.4	-2.0	nt	13.2
Cc1cc(NC(=O)CCC(=O)N(Cc2ccco2)C(C(=O)NCC2CCCO2)c2ccncc2)no1 (stereo unspecified)	2.5	0.0415	-0.3	74.3*	-0.888	0.5
COCCCNC(=S)Nc1cccc(SC)c1	2.2	0.389	nt	nt	-0.101	14.9
C=CCn1c(=S)[nH]c2nc3c(cc2c1=O)CCCC3	-22.4	126*	10.2	5.0	nt	11.8
O=C(CSCc1c(Cl)cccc1Cl)Nc1ccccc1-c1ccccc1	1.8	-0.338	-5.8	-5.1	0.69	1.5
Cc1nn(C)cc1CN1CCCC(C(=O)c2ccc(-c3ccccc3)c(F)c2)C1 (stereo unspecified)	-14.3	nt	-9.8	-9.9	-0.856	9.2
COC(=O)c1ccccc1N/C=C/C(=O)c1ccc(Br)cc1	-0.7	-0.0683	63.0*	-1.6	-0.158	23.3
O=c1c2ccccc2[nH]c(=S)n1CCN1CCN(Cc2ccccc2)CC1	2.4	15.2*	-5.0	-5.3	-0.0356	-9.3
Cc1ccsc1/C=N/NC(=O)c1sccc1C	-30.2	5.69*	-2.6	-0.9	nt	3.1
FC(F)(F)c1n[nH]c(=S)n1/N=C/c1ccco1	-1.6	-1.94	10.1	2.0	nt	22.9
Cc1ccccc1NC(=S)c1nc2ccccc2[nH]1	-14.5	45.8*	-1.1	-7.9	0.427	30.5
COC(=O)c1c(-c2ccccc2)csc1N1C(=O)Nc2ccccc2N1O	-14.7	-0.186	35.7*	-5.6	0.216	29.8
CCOC(=O)c1ccc(NC(=O)Nc2ncccc2C)cc1	-2.9	-0.345	-13.4	-1.6	-0.76	51.1*
